Columns and labels:
Assay type in all cases: functional
SF-539 = assay: Cytotoxicity against human SF539 cells assessed as cell growth at 10 uM; details: read-out: Activity
How it was run: (§1)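 NCI-60 screen: cells grown in RPMI 1640 with 5% FBS and 2 mM L-glutamine, plated at 5000–40,000 cells/well according to doubling time, and preincubated 24 h at 37 °C, 5% CO2. The single 10 µM dose (DMSO stock) was added, then incubated 48 h. Cells were TCA-fixed and stained with 0.4% SRB, read at 515 nm, and growth % calculated against time-zero and control plates.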

SNB-19 = assay: Cytotoxicity against human SNB19 cells assessed as cell growth at 10 uM; details: read-out: Activity; how it was run: as §1
SNB-75 = assay: Cytotoxicity against human SNB75 cells assessed as cell growth at 10 uM; details: read-out: Activity; how it was run: as §1
U-251 = assay: Cytotoxicity against human U251 cells assessed as cell growth at 10 uM; details: read-out: Activity; how it was run: as §1
LOX IMVI = assay: Cytotoxicity against human LOXIMVI cells assessed as cell growth at 10 uM; details: read-out: Activity; how it was run: as §1
Malme-3M = assay: Cytotoxicity against human MALME-3M cells assessed as cell growth at 10 uM; details: read-out: Activity; how it was run: as §1
M14 = assay: Cytotoxicity against human M14 cells assessed as cell growth at 10 uM; details: read-out: Activity; how it was run: as §1
MDA-MB-435 = assay: Cytotoxicity against human MDA-MB-435 cells assessed as cell growth at 10 uM; details: read-out: Activity; how it was run: as §1
SK-MEL-2 = assay: Cytotoxicity against human SK-MEL-2 cells assessed as cell growth at 10 uM; details: read-out: Activity; how it was run: as §1
SK-MEL-28 = assay: Cytotoxicity against human SK-MEL-28 cells assessed as cell growth at 10 uM; details: read-out: Activity; how it was run: as §1
SK-MEL-5 = assay: Cytotoxicity against human SK-MEL-5 cells assessed as cell growth at 10 uM; details: read-out: Activity; how it was run: as §1
UACC-257 = assay: Cytotoxicity against human UACC257 cells assessed as cell growth at 10 uM; details: read-out: Activity; how it was run: as §1
UACC-62 = assay: Cytotoxicity against human UACC62 cells assessed as cell growth at 10 uM; details: read-out: Activity; how it was run: as §1
IGROV-1 = assay: Cytotoxicity against human IGROV1 cells assessed as cell growth at 10 uM; details: read-out: Activity
How it was run: (§2)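 Single-dose NCI-60 screen at 10 µM. Cells were grown in RPMI 1640 with 5% FBS and 2 mM L-glutamine, then treated for 48 h at 37 °C. Protein was measured by SRB staining with absorbance at 515 nm. Percentage growth was recorded, and inhibition percentage was calculated as 100 minus growth percentage.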

OVCAR-3 = assay: Cytotoxicity against human OVCAR-3 cells assessed as cell growth at 10 uM; details: read-out: Activity; how it was run: as §1
OVCAR-4 = assay: Cytotoxicity against human OVCAR4 cells assessed as cell growth at 10 uM; details: read-out: Activity; how it was run: as §1
OVCAR-5 = assay: Cytotoxicity against human OVCAR5 cells assessed as cell growth at 10 uM; details: read-out: Activity; how it was run: as §1
OVCAR-8 = assay: Cytotoxicity against human OVCAR8 cells assessed as cell growth at 10 uM; details: read-out: Activity; how it was run: as §1
NCI/ADR-RES = assay: Cytotoxicity against human NCI/ADR-RES cells assessed as cell growth at 10 uM; details: read-out: Activity; how it was run: as §1
SK-OV-3 = assay: Cytotoxicity against human SKOV3 cells assessed as cell growth at 10 uM; details: read-out: Activity; how it was run: as §1
786-0 = assay: Cytotoxicity against human 786-0 cells assessed as cell growth at 10 uM; details: read-out: Activity; how it was run: as §2
A498 = assay: Cytotoxicity against human A498 cells assessed as cell growth at 10 uM; details: read-out: Activity; how it was run: as §2
ACHN = assay: Cytotoxicity against human ACHN cells assessed as cell growth at 10 uM; details: read-out: Activity; how it was run: as §2
CAKI-1 = assay: Cytotoxicity against human Caki1 cells assessed as cell growth at 10 uM; details: read-out: Activity; how it was run: as §2
RXF 393 = assay: Cytotoxicity against human RXF393 cells assessed as cell growth at 10 uM; details: read-out: Activity; how it was run: as §1
SN12C = assay: Cytotoxicity against human SN12C cells assessed as cell growth at 10 uM; details: read-out: Activity; how it was run: as §1
TK-10 = assay: Cytotoxicity against human TK10 cells assessed as cell growth at 10 uM; details: read-out: Activity; how it was run: as §1
UO-31 = assay: Cytotoxicity against human UO31 cells assessed as cell growth at 10 uM; details: read-out: Activity; how it was run: as §1
PC-3 = assay: Cytotoxicity against human PC3 cells assessed as cell growth at 10 uM; details: read-out: Activity; how it was run: as §1
DU-145 = assay: Cytotoxicity against human DU145 cells assessed as cell growth at 10 uM; details: read-out: Activity; how it was run: as §2
MCF7 = assay: Cytotoxicity against human MCF7 cells assessed as cell growth at 10 uM; details: read-out: Activity; how it was run: as §1
MDA-MB-231 = assay: Cytotoxicity against human MDA-MB-231 cells assessed as cell growth at 10 uM; details: read-out: Activity; how it was run: as §1
[1] = Cytotoxicity against human Hs 578T cells assessed as cell growth at 10 uM; details: read-out: Activity; how it was run: as §2
BT-549 = assay: Cytotoxicity against human BT549 cells assessed as cell growth at 10 uM; details: read-out: Activity; how it was run: as §2
T47D = assay: Cytotoxicity against human T47D cells assessed as cell growth at 10 uM; details: read-out: Activity; how it was run: as §1
MDA-MB-468 = assay: Cytotoxicity against human MDA-MB-468 cells assessed as cell growth at 10 uM; details: read-out: Activity; how it was run: as §1
[2] = Growth inhibition of human NCI60 cells at 10 uM after 48 hrs by sulforhodamine B assay relative to control; details: NCI60, 48 h, read-out: GI
How it was run: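 Single-dose NCI screen at 10 µM across the 60-line panel, 48 h exposure at 37 °C after a 24 h preincubation. Adherent cells were fixed with cold TCA and stained with 0.4% SRB, and absorbance was read at 515 nm. Inhibition % was taken as 100 minus growth %, and the mean across all lines was reported.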

CCRF-CEM = assay: Cytotoxicity against human CCRF-CEM cells assessed as cell growth at 10 uM; details: read-out: Activity; how it was run: as §2
HL-60(TB) = assay: Cytotoxicity against human HL-60(TB) cells assessed as cell growth at 10 uM; details: read-out: Activity
How it was run: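 NCI 60-cell panel screen at a single concentration of 10 µM. Cells are grown in RPMI 1640 with 5% FBS and 2 mM L-glutamine and read by SRB protein staining at 515 nm. Percent growth is measured relative to time-zero and untreated controls; inhibition % is 100 minus growth %.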

K562 = assay: Cytotoxicity against human K562 cells assessed as cell growth at 10 uM; details: read-out: Activity; how it was run: as §2
MOLT-4 = assay: Cytotoxicity against human MOLT4 cells assessed as cell growth at 10 uM; details: read-out: Activity; how it was run: as §1
[3] = Cytotoxicity against human […] cells assessed as cell growth at 10 uM; details: read-out: Activity; how it was run: as §1
SR = assay: Cytotoxicity against human SR cells assessed as cell growth at 10 uM; details: read-out: Activity; how it was run: as §1
A549 = assay: Cytotoxicity against human A549 cells assessed as cell growth at 10 uM; details: read-out: Activity; how it was run: as §2
EKVX = assay: Cytotoxicity against human EKVX cells assessed as cell growth at 10 uM; details: read-out: Activity; how it was run: as §2
HOP-62 = assay: Cytotoxicity against human HOP62 cells assessed as cell growth at 10 uM; details: read-out: Activity; how it was run: as §2
HOP-92 = assay: Cytotoxicity against human HOP92 cells assessed as cell growth at 10 uM; details: read-out: Activity; how it was run: as §2
NCI-H226 = assay: Cytotoxicity against human NCI-H226 cells assessed as cell growth at 10 uM; details: read-out: Activity; how it was run: as §1
NCI-H23 = assay: Cytotoxicity against human NCI-H23 cells assessed as cell growth at 10 uM; details: read-out: Activity; how it was run: as §1
NCI-H322M = assay: Cytotoxicity against human NCI-H322M cells assessed as cell growth at 10 uM; details: read-out: Activity; how it was run: as §1
NCI-H460 = assay: Cytotoxicity against human NCI-H460 cells assessed as cell growth at 10 uM; details: read-out: Activity; how it was run: as §1
NCI-H522 = assay: Cytotoxicity against human NCI-H522 cells assessed as cell growth at 10 uM; details: read-out: Activity; how it was run: as §1
COLO 205 = assay: Cytotoxicity against human COLO205 cells assessed as cell growth at 10 uM; details: read-out: Activity; how it was run: as §2
HCC 2998 = assay: Cytotoxicity against human HCC2998 cells assessed as cell growth at 10 uM; details: read-out: Activity; how it was run: as §2
HCT-116 = assay: Cytotoxicity against human HCT116 cells assessed as cell growth at 10 uM; details: read-out: Activity; how it was run: as §2
HCT-15 = assay: Cytotoxicity against human HCT15 cells assessed as cell growth at 10 uM; details: read-out: Activity; how it was run: as §2
HT-29 = assay: Cytotoxicity against human HT-29 cells assessed as cell growth at 10 uM; details: read-out: Activity; how it was run: as §2
KM12 = assay: Cytotoxicity against human KM12 cells assessed as cell growth at 10 uM; details: read-out: Activity; how it was run: as §1
SW-620 = assay: Cytotoxicity against human SW620 cells assessed as cell growth at 10 uM; details: read-out: Activity; how it was run: as §1
SF-268 = assay: Cytotoxicity against human SF268 cells assessed as cell growth at 10 uM; details: read-out: Activity; how it was run: as §1
SF-295 = assay: Cytotoxicity against human SF295 cells assessed as cell growth at 10 uM; details: read-out: Activity; how it was run: as §1

Compound: Cc1cc(O)cc(-c2nn(CC#N)cc2-c2ccnc(-c3ccc(C#N)cc3)c2)c1
- growth at 10 µM (SF-539): 76%
- growth at 10 µM (SNB-19): 85.2%
- growth at 10 µM (SNB-75): 46.3%
- growth at 10 µM (U-251): 91.5%
- growth at 10 µM (LOX IMVI): 81.9%
- growth at 10 µM (Malme-3M): 125%
- growth at 10 µM (M14): 90.3%
- growth at 10 µM (MDA-MB-435): 88.3%
- growth at 10 µM (SK-MEL-2): 78.5%
- growth at 10 µM (SK-MEL-28): 88.3%
- growth at 10 µM (SK-MEL-5): 58.4%
- growth at 10 µM (UACC-257): 94.2%
- growth at 10 µM (UACC-62): 62.3%
- growth at 10 µM (IGROV-1): 77.3%
- growth at 10 µM (OVCAR-3): 110%
- growth at 10 µM (OVCAR-4): 79.5%
- growth at 10 µM (OVCAR-5): 107%
- growth at 10 µM (OVCAR-8): 72.9%
- growth at 10 µM (NCI/ADR-RES): 77.7%
- growth at 10 µM (SK-OV-3): 88.5%
- growth at 10 µM (786-0): 77.9%
- growth at 10 µM (A498): 103%
- growth at 10 µM (ACHN): 65.2%
- growth at 10 µM (CAKI-1): 84.3%
- growth at 10 µM (RXF 393): 59.4%
- growth at 10 µM (SN12C): 73.5%
- growth at 10 µM (TK-10): 78.4%
- growth at 10 µM (UO-31): 60.1%
- growth at 10 µM (PC-3): 95.5%
- growth at 10 µM (DU-145): 96.3%
- growth at 10 µM (MCF7): 34.4%
- growth at 10 µM (MDA-MB-231): 67%
- growth at 10 µM [1]: 103%
- growth at 10 µM (BT-549): 84.8%
- growth at 10 µM (T47D): 29.2%
- growth at 10 µM (MDA-MB-468): 33.7%
- inhibition of growth at 10 µM [2]: 20.8%
- growth at 10 µM (CCRF-CEM): 81.2%
- growth at 10 µM (HL-60(TB)): 56.2%
- growth at 10 µM (K562): 70%
- growth at 10 µM (MOLT-4): 54.6%
- growth at 10 µM [3]: 70.2%
- growth at 10 µM (SR): 88.5%
- growth at 10 µM (A549): 83.2%
- growth at 10 µM (EKVX): 79.1%
- growth at 10 µM (HOP-62): 85.4%
- growth at 10 µM (HOP-92): 72.3%
- growth at 10 µM (NCI-H226): 79.8%
- growth at 10 µM (NCI-H23): 72.7%
- growth at 10 µM (NCI-H322M): 97.4%
- growth at 10 µM (NCI-H460): 104%
- growth at 10 µM (NCI-H522): 60.7%
- growth at 10 µM (COLO 205): 66.1%
- growth at 10 µM (HCC 2998): 92%
- growth at 10 µM (HCT-116): 65.7%
- growth at 10 µM (HCT-15): 70.4%
- growth at 10 µM (HT-29): 66.3%
- growth at 10 µM (KM12): 95.6%
- growth at 10 µM (SW-620): 119%
- growth at 10 µM (SF-268): 102%
- growth at 10 µM (SF-295): 91.3%
